Reference: ChEMBL document CHEMBL5653631, “A Potent and Selective ULK1 Inhibitor Suppresses Autophagy and Sensitizes Cancer Cells to Nutrient Stress” (iScience, 2018)

Key:
[1] = molecular target: Homeodomain-interacting protein kinase 2 (Homo sapiens) (UniProt Q9H2X6); assay: Inhibition of human recombinant HIPK2 at 40 nM in presence of ATP by radiometric assay relative to control
Homo sapiens = species: Homo sapiens; assay: Inhibition of human recombinant p70S6K at 40 nM in presence of ATP by radiometric assay relative to control
[2] = molecular target: cAMP-dependent protein kinase catalytic subunit beta (Homo sapiens) (UniProt P22694); assay: Inhibition of human recombinant PKACbeta at 40 nM in presence of ATP by radiometric assay relative to control
[3] = molecular target: Receptor-interacting serine/threonine-protein kinase 2 (Homo sapiens) (UniProt O43353); assay: Inhibition of human recombinant RIPK2 at 40 nM in presence of ATP by radiometric assay relative to control
[4] = molecular target: RAC-beta serine/threonine-protein kinase (Homo sapiens) (UniProt P31751); assay: Inhibition of human recombinant AKT2 at 40 nM related to control ULK1
Summary of the method: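 Radiometric activity assays in a panel of 327 human recombinant kinases, each run in duplicate at one inhibitor concentration. Activity remaining is expressed as percent of vehicle control, and percent inhibition is calculated as 100% minus percent activity remaining.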

[5] = molecular target: Calcium/calmodulin-dependent protein kinase kinase 2 (Homo sapiens) (UniProt Q96RR4); assay: Inhibition of human recombinant CaMKK2 at 40 nM related to control ULK1
[6] = molecular target: T1, Serine/threonine-protein kinase 3 (Homo sapiens) (UniProt Q13188); assay: Inhibition of human recombinant MST2 at 40 nM related to control ULK1
T1 sequence (whole entry): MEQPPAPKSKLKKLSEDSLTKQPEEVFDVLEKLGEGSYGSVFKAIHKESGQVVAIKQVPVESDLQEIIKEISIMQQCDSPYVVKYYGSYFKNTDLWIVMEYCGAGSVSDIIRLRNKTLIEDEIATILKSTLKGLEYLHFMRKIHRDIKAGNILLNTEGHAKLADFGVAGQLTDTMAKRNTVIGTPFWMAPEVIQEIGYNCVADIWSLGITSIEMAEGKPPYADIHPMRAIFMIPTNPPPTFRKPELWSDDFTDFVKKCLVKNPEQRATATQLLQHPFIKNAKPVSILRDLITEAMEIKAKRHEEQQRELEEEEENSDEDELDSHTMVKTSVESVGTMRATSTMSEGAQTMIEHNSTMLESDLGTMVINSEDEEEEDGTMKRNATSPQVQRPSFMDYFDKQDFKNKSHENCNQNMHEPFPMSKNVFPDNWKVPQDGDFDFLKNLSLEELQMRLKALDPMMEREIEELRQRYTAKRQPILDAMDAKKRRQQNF

[7] = molecular target: T2, Cytoplasmic tyrosine-protein kinase BMX (Homo sapiens) (UniProt P51813); assay: Inhibition of human recombinant BMX at 500 nM in presence of ATP by radiometric assay relative to control
T2 sequence (whole entry): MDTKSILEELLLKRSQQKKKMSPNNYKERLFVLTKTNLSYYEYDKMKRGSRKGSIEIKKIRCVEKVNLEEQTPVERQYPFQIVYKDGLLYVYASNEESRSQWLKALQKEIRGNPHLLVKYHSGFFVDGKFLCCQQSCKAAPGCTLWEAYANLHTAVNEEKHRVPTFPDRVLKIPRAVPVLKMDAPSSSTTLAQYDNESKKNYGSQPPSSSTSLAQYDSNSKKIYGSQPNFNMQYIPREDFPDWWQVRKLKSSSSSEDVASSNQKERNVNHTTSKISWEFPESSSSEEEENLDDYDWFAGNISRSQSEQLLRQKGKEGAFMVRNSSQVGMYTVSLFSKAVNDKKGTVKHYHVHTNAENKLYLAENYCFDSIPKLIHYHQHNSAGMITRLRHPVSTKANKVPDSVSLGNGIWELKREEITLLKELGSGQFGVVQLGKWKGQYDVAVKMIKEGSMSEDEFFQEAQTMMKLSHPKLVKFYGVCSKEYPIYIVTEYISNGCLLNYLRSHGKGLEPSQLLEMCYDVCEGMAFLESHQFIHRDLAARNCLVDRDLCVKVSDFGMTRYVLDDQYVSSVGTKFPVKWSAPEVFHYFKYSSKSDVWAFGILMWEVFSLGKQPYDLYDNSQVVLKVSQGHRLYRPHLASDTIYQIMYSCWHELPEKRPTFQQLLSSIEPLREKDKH
Summary of the method: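 Part of a radiometric in vitro activity panel of 327 recombinant human kinases. Each kinase was tested in duplicate at one inhibitor concentration. Activity remaining was expressed as a percentage of the vehicle control, and percent inhibition was taken as 100 minus that value.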

[8] = molecular target: Cyclin-dependent kinase 18 (Homo sapiens) (UniProt Q07002); assay: Inhibition of human recombinant PCTAIRE3 at 500 nM in presence of ATP by radiometric assay relative to control
[9] = molecular target: Glycogen synthase kinase-3 alpha (Homo sapiens) (UniProt P49840); assay: Inhibition of human recombinant GSK3A at 500 nM related to control ULK1
[10] = molecular target: Tyrosine-protein kinase Lyn (Homo sapiens) (UniProt P07948); assay: Inhibition of human recombinant LYN at 500 nM related to control ULK1
[11] = molecular target: Serine/threonine-protein kinase N1 (Homo sapiens) (UniProt Q16512); assay: Inhibition of human recombinant PKN1 at 500 nM related to control ULK1
[12] = molecular target: T3, Serine/threonine-protein kinase ULK3 (Homo sapiens) (UniProt Q6PHR2); assay: Inhibition of human recombinant ULK3 at 500 nM related to control ULK1
T3 sequence (whole entry): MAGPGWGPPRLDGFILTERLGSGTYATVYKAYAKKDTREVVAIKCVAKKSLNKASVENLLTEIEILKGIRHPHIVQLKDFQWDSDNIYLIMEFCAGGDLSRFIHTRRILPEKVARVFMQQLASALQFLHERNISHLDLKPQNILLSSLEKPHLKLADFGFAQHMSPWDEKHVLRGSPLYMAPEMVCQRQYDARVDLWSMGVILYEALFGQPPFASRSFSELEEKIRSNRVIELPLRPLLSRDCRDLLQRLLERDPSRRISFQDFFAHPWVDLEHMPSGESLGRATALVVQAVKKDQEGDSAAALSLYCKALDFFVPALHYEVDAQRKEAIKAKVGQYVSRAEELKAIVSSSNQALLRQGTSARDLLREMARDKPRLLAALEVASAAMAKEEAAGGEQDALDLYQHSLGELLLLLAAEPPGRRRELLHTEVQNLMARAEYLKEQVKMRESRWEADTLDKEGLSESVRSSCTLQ

[13] = molecular target: Mitogen-activated protein kinase kinase kinase kinase 1 (Homo sapiens) (UniProt Q92918); assay: Inhibition of human recombinant HPK1 at 15 nM in presence of ATP by radiometric assay relative to control
[14] = molecular target: Insulin receptor-related protein (Homo sapiens) (UniProt P14616); assay: Inhibition of human recombinant IRR at 15 nM in presence of ATP by radiometric assay relative to control
[15] = molecular target: Rho-associated protein kinase 1 (Homo sapiens) (UniProt Q13464); assay: Inhibition of human recombinant ROCK1 at 15 nM related to control ULK1

Sequence of Tyrosine-protein kinase Lyn (Homo sapiens) (P07948 2-512 limits assumed): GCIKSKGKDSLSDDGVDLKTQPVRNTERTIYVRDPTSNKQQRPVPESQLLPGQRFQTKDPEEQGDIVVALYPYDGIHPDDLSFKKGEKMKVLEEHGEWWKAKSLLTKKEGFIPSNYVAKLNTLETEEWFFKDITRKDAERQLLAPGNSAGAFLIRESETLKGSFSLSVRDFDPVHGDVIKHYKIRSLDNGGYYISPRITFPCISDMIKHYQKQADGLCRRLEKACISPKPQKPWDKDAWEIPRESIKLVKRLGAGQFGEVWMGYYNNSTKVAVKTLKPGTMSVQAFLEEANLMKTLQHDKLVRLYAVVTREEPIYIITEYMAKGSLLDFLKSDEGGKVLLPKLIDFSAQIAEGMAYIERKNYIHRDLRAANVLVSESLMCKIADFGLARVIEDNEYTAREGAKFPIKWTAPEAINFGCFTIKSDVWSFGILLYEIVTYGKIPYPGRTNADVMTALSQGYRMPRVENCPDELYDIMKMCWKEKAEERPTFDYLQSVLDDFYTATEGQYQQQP
Sequence of Mitogen-activated protein kinase kinase kinase kinase 1 (Homo sapiens) (Q92918 whole entry, looked up): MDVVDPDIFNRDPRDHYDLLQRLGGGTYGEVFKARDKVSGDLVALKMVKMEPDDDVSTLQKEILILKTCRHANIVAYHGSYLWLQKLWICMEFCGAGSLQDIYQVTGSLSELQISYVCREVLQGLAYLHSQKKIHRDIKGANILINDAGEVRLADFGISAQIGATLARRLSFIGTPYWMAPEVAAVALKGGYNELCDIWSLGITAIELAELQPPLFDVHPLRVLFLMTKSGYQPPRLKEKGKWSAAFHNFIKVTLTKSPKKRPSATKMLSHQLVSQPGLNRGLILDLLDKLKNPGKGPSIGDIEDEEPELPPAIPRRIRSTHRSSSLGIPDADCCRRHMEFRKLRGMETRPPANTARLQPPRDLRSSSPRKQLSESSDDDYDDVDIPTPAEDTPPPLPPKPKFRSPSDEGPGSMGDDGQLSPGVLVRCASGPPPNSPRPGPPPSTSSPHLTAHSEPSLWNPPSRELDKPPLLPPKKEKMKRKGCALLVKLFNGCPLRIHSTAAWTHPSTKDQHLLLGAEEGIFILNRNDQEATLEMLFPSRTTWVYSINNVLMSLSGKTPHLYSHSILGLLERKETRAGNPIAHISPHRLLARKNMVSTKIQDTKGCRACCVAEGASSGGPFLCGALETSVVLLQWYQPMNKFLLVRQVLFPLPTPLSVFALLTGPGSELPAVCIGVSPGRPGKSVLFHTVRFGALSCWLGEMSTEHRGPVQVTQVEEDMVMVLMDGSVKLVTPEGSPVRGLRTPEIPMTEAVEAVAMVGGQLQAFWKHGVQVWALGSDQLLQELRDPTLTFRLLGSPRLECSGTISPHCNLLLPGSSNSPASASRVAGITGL
Sequence of Cyclin-dependent kinase 18 (Homo sapiens) (Q07002 whole entry): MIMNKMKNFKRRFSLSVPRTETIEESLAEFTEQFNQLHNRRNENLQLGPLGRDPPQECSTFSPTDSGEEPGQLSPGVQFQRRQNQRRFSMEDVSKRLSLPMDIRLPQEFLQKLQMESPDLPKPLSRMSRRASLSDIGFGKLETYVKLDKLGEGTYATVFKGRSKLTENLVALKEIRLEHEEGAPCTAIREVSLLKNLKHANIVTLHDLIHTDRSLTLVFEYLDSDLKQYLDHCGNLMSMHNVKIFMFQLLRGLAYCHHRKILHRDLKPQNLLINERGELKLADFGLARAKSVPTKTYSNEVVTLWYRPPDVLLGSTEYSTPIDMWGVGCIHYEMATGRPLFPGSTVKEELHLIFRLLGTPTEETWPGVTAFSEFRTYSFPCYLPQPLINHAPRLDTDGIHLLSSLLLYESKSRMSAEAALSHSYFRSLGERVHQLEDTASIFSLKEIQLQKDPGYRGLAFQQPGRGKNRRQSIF
Sequence of Receptor-interacting serine/threonine-protein kinase 2 (Homo sapiens) (O43353 whole entry): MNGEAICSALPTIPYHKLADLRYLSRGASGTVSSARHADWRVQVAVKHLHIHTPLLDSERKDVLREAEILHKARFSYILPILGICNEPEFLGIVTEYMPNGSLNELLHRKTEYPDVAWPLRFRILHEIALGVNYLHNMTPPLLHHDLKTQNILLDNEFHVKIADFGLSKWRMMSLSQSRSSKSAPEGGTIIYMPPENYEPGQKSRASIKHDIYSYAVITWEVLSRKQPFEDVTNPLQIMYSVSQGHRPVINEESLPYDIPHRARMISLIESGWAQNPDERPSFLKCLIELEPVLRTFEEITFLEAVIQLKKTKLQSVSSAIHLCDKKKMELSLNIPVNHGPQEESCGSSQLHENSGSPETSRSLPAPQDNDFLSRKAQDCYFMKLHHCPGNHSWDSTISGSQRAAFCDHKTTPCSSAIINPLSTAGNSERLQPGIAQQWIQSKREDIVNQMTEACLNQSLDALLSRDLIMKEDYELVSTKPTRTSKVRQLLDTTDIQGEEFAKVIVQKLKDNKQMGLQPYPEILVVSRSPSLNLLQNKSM
Sequence of Serine/threonine-protein kinase N1 (Homo sapiens) (Q16512 2-942 limits assumed): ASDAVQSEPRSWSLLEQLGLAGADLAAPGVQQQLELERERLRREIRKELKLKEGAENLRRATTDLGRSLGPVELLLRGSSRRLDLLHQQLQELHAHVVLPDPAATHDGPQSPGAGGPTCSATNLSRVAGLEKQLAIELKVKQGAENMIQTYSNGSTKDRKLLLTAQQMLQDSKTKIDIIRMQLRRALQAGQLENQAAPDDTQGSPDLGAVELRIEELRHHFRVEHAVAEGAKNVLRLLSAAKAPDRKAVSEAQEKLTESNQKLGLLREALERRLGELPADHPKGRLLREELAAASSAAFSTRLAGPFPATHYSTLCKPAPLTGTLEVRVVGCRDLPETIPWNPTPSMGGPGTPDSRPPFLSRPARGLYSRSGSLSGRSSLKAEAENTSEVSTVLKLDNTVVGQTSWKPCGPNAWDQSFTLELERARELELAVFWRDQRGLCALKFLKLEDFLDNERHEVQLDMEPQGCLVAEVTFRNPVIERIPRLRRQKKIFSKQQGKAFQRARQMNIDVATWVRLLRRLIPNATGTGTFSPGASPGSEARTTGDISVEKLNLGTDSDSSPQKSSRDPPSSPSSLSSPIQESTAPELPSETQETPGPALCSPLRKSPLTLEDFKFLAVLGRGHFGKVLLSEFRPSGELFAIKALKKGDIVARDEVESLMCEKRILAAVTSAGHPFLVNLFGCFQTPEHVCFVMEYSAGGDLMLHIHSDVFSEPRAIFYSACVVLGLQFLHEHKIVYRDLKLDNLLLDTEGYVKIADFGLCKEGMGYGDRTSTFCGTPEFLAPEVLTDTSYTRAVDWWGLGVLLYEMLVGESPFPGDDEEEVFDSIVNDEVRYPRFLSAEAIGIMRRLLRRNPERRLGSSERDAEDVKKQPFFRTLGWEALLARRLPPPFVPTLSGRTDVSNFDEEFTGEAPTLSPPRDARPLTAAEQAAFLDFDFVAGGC
Sequence of Homeodomain-interacting protein kinase 2 (Homo sapiens) (Q9H2X6 whole entry, looked up): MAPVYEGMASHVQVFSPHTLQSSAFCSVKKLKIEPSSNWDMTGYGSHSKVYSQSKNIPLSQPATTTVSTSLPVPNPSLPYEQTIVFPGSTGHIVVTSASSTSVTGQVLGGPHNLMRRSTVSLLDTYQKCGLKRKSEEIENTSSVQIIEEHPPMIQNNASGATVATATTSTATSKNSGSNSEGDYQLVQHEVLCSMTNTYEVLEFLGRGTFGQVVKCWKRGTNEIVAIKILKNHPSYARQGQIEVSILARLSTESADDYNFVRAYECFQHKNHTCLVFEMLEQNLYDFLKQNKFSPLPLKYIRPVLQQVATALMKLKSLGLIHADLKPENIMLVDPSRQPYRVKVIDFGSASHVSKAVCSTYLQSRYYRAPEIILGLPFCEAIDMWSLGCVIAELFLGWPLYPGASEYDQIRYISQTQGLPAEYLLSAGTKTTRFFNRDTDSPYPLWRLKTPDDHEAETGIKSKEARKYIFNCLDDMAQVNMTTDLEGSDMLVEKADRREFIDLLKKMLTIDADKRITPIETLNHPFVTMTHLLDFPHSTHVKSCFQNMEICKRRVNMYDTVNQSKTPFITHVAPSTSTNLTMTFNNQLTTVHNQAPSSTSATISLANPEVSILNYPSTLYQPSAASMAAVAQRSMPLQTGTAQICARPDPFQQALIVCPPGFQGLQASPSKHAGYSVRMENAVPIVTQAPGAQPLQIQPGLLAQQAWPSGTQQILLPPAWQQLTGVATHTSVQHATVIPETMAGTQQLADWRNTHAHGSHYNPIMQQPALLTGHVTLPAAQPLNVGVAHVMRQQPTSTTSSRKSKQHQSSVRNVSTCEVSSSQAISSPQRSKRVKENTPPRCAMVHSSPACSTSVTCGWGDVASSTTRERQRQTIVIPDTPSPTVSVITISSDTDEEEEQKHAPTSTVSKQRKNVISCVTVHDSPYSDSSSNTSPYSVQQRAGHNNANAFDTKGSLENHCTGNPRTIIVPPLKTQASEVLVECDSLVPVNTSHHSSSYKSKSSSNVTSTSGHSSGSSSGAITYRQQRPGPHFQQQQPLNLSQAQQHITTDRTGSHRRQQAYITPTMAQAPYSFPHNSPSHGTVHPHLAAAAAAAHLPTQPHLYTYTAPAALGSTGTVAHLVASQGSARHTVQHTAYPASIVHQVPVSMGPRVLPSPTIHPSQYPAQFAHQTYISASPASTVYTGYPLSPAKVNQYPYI
Sequence of Glycogen synthase kinase-3 alpha (Homo sapiens) (P49840 2-483 limits assumed): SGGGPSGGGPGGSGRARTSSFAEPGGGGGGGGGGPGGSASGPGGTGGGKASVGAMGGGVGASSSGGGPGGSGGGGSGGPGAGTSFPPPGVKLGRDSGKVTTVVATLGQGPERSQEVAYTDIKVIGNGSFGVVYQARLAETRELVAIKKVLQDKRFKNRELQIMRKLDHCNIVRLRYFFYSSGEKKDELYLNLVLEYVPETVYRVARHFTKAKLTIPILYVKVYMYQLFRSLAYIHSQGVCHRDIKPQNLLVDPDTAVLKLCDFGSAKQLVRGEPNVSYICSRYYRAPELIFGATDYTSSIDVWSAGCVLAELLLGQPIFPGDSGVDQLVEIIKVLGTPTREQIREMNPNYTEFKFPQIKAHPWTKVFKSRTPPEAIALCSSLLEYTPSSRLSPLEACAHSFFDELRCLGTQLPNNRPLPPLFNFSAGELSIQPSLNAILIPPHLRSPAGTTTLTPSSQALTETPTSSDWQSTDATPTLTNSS

Question: Which results are given for `O=C(N[C@@H](C1CC1)C(F)(F)F)c1cc(-c2cnn3cc(-c4ccc(F)cc4)cnc23)cs1`?
Answer: inhibition [1]: 0%; inhibition (Homo sapiens): 2%; inhibition [2]: 0%; inhibition [3]: 30%; fold change (FC) [4]: 0.14; fold change (FC) [5]: 0; fold change (FC) [6]: 0

Question: How did the inhibition [7] turn out when `CNC(=O)c1ccccc1Oc1nc(Nc2cc(OC)c(OC)c(OC)c2)ncc1Br` was run?
Answer: 16%

Question: And the inhibition [8]?
Answer: 20%

Question: What about the fold change (FC) [9] of the same compound?
Answer: 0

Question: And the fold change (FC) [10]?
Answer: 0.41

Question: What about the fold change (FC) [11] of the same compound?
Answer: 0

Question: What about the fold change (FC) [12] of the same compound?
Answer: 1.14

Question: Which results are given for `CC(C)[C@H](NC(=O)c1cc(-c2cnn3cc(-c4ccc(OCCN5CCCCC5)cc4)cnc23)cs1)C(F)(F)F`?
Answer: inhibition [13]: 0%; inhibition [14]: 2%; fold change (FC) [15]: 0.09
